Reference: ChEMBL document CHEMBL1136312, “Nortropinyl-arylsulfonylureas as novel, reversible inhibitors of human steroid sulfatase” (Bioorg Med Chem Lett, 2003)

Key:
Steryl-sulfatase [1] = target: T1, Steryl-sulfatase (Homo sapiens, UniProt P08842); experiment: Inhibitory constant against purified human Steroid sulfatase
T1 sequence (P08842 whole entry): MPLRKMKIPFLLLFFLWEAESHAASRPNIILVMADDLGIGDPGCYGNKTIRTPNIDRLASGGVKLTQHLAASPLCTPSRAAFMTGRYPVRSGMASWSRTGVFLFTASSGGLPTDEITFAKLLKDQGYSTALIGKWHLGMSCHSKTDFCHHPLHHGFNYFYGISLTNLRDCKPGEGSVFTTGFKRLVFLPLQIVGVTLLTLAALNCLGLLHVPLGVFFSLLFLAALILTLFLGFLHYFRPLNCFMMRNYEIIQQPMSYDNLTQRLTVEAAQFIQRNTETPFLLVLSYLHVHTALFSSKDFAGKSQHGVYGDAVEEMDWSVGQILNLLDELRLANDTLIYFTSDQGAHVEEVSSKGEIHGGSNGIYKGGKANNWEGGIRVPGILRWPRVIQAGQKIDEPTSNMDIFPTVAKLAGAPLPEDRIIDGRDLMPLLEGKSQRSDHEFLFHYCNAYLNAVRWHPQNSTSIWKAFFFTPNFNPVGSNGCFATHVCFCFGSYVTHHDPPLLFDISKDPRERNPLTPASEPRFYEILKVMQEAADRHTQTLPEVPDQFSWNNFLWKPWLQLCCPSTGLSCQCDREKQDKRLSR
Method in brief: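 Kinetic study with purified recombinant human STS and 4-MUS substrate in the discontinuous fluorimetric assay. Substrate turnover rates are measured at various inhibitor concentrations and replotted as Hanes diagrams. Kapp/Vapp ratios are plotted against inhibitor concentration, and Ki is read from the abscissa intercept. Pre-incubation and dextran-activated charcoal treatment were used to test reversibility.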

Steryl-sulfatase [2] = target: T1, Steryl-sulfatase; experiment: Inhibitory activity against Steroid sulfatase expressed in CHO cells; type: cell-based
Method in brief: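 Intact CHO cells over-expressing recombinant human STS are given 4-MUS as substrate, using the assay variant for reversible inhibitors. STS activity is measured in the presence of inhibitor, and the IC50 is derived.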

MCF7 = experiment: Growth stimulation of estrogen receptor positive MCF-7 human breast cancer cells with compound up to 10 uM; not estrogenic; type: functional, cell-based
Steryl-sulfatase [3] = target: T1, Steryl-sulfatase; experiment: Inhibitory activity against purified human Steroid sulfatase
Method in brief: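 Homogeneous human STS, purified from recombinant CHO cells, cleaves 4-methylumbelliferyl sulfate (4-MUS). The reaction is followed in a discontinuous fluorimetric assay with and without inhibitor, using a 1 h incubation in the standard format. The IC50 is taken from the inhibition data.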

Compound | Ki (Steryl-sulfatase [1]) | IC50 (Steryl-sulfatase [2]) | Activity (MCF7) | IC50 (Steryl-sulfatase [3])
O=C(NN1[C@@H]2CC[C@H]1C[C@@H](OC(=O)Cc1ccccc1)C2)NS(=O)(=O)c1ccc(Cl)cc1 | 0.89 µM | 3.84 µM | not estrogenic | 
O=C(Cc1ccccc1)O[C@H]1C[C@H]2CC[C@@H](C1)N2C(=O)NS(=O)(=O)c1cc(C(F)(F)F)cc(C(F)(F)F)c1 | 0.076 µM | 1.89 µM |  | 0.084 µM
O=C(Cc1ccccc1)O[C@H]1C[C@H]2CC[C@@H](C1)N2C(=O)NS(=O)(=O)c1ccc(Cl)cc1 | 2.4 µM | 6.72 µM |  | 
O=C(Cc1ccccc1)O[C@H]1C[C@H]2CC[C@@H](C1)N2C(=O)CS(=O)(=O)c1ccc(Cl)cc1 |  | 4.32 µM |  | 6.2 µM
O=C(Cc1ccccc1)O[C@H]1C[C@H]2CC[C@@H](C1)N2C(=O)NS(=O)(=O)c1ccccc1 |  | > 30 µM |  | > 100 µM
O=C(Cc1ccccc1)O[C@H]1C[C@H]2CC[C@@H](C1)N2C(=O)NC(=O)c1ccc(Cl)cc1 | 5.8 µM | 10.4 µM |  | 
Cc1ccc(S(=O)(=O)NC(=O)N2[C@@H]3CC[C@H]2C[C@@H](OC(=O)Cc2ccccc2)C3)cc1 |  | 37.1 µM |  | 16.6 µM
O=C(Cc1ccccc1)O[C@H]1C[C@H]2CC[C@@H](C1)N2C(=O)NS(=O)(=O)c1ccc(C(F)(F)F)cc1 | 0.53 µM | 7.47 µM |  | 
O=C(Cc1ccccc1)O[C@H]1C[C@H]2CC[C@@H](C1)N2C(=O)NS(=O)(=O)c1ccc(F)cc1 |  | 39.2 µM |  | 50 µM
N#CC1(OC(=O)Cc2ccccc2)CCN(C(=O)NS(=O)(=O)c2ccc(Cl)cc2)CC1 |  | 24.5 µM |  | 13 µM
O=C(Cc1ccccc1)OC1CCN(C(=O)NS(=O)(=O)c2ccc(Cl)cc2)CC1 |  | > 30 µM |  | > 100 µM
C[C@]12CC[C@@H]3c4ccc(OS(N)(=O)=O)cc4CC[C@H]3[C@@H]1CCC2=O [EMATE] | 0.67 µM | 0.03 µM |  | 
O=C(Cc1ccccc1)O[C@H]1C[C@H]2CC[C@@H](C1)N2C(=O)NS(=O)(=O)c1ccc(Br)cc1 | 1.85 µM | 6.15 µM |  | 
